Laboratory results: ChEMBL document CHEMBL1157068, “Crossbyanols A-D, toxic brominated polyphenyl ethers from the Hawai'ian bloom-forming Cyanobacterium Leptolyngbya crossbyana” (J Nat Prod, 2010)
≈ marks a conversion by molar mass, not a printed value. Calls of active or inactive are those of the source. No cut-off for these calls is given here.

Columns and labels:
Neuro2a [1] = experiment: Inhibition of voltage-gated sodium channel in mouse Neuro2a cells at 20 ug/ml after 24 hrs by MTT assay; assay type: cell-based
NCI-H460 = experiment: Cytotoxicity against human H460 cells after 48 hrs by MTT assay; assay type: functional, cell-based
Outline: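 H-460 cells at 3.33×10^4 cells/mL in RPMI 1640 with FBS and 1% pen/strep, 180 µL/well, recovered overnight (37 °C, 5% CO2). DMSO stocks (10 mg/mL) diluted in serum-free RPMI to final 30 or 3 µg/mL; serum-free medium as negative control. ~48 h incubation, then MTT, absorbance read at 570 and 630 nm.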

Staphylococcus aureus = experiment: Antibacterial activity against methicillin-resistant Staphylococcus aureus after 24 hrs by optical density method; assay type: functional
Outline: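 MRSA grown on GYT medium for 24 h at 37 °C, then inoculated into GYT medium containing serial dilutions of compound and incubated 24 h at 37 °C. Growth read as optical density at 600 nm. MIC taken as the lowest concentration inhibiting bacterial growth.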

Neuro2a [2] = experiment: Activation of voltage-gated sodium channel in mouse Neuro2a cells at 20 ug/ml after 16 hrs by MTT assay; assay type: cell-based
Outline: (§1)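 Neuro2a cells plated at 3.0×10^5 cells/mL in RPMI 1640 with 10% FBS and 1% pen/strep, 200 µL/well, recovered overnight (37 °C, 5% CO2). DMSO stocks (10 mg/mL) diluted in serum-free RPMI to a final 20 µg/mL. Bottom half of plate got 5 mM ouabain plus 150 µM veratridine in PBS/5 mM HCl; top half PBS/HCl only for general toxicity. Brevetoxin-2 positive control. MTT after ~16 h, read at 570/630 nm.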

[3] = Activation of voltage-gated sodium channel in mouse Neuro2a cells after 16 hrs by MTT assay; assay type: cell-based; details: N2a; outline: as §1
Artemia salina = experiment: Toxicity in Artemia salina after 24 hrs; assay type: organism-based
Outline: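 Artemia salina eggs hatched over 24 h; about 20 nauplii in ~0.5 mL seawater added per well holding sample in 50 µL EtOH plus 4.5 mL artificial seawater. Final concentrations 1, 5 and 25 ppm, controls and samples in triplicate. Live and dead counted after 24 h at 28 °C.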

| SMILES | inhibition (Neuro2a [1]) | Activity (NCI-H460) | Activity (Staphylococcus aureus) | Activity (Neuro2a [2]) | IC50 (NCI-H460; NCI-H460, 48 h) | IC50 [3] | Activity (Artemia salina; artemia salina, in vivo, 24 h) | IC50 (Artemia salina) | MIC (Staphylococcus aureus) |
| --- | --- | --- | --- | --- | --- | --- | --- | --- | --- |
| O=S(=O)(O)Oc1ccc(Oc2c(Br)cc(Oc3ccc(O)c(Br)c3)cc2Oc2ccc(Br)cc2Br)c(Br)c1Oc1ccc(Br)cc1Br | inactive | inactive | inactive | inactive | – | – | – | – | – |
| O=S(=O)(O)Oc1ccc(Oc2cc(Br)c(Oc3ccc(O)c(Oc4ccc(Br)cc4Br)c3Br)c(Oc3ccc(Br)cc3Br)c2)cc1Br | inactive | inactive | inactive | inactive | – | – | – | – | – |
| Oc1ccc(Oc2cc(Br)c(Oc3ccc(O)c(Oc4ccc(Br)cc4Br)c3Br)c(Oc3ccc(Br)cc3Br)c2)cc1Br [CROSSBYANOL A] | inactive | – | inactive | – | 30 µg/mL (≈ 29.1 µM) | 20 µg/mL (≈ 19.4 µM) | Non-toxic | – | – |
| O=S(=O)(O)Oc1ccc(Oc2cc(Br)c(Oc3ccc(OS(=O)(=O)O)c(Oc4ccc(Br)cc4Br)c3Br)c(Oc3ccc(Br)cc3Br)c2)cc1Br [CROSSBYANOL B] | inactive | inactive | – | inactive | – | – | – | 2.8 ppm | 2 µg/mL (≈ 1.68 µM) |
